This note sets out measurements from ChEMBL document CHEMBL1125797, “Synthesis, characterization and myocardial uptake of cationic bis(arene)technetium(I) complexes” (J Med Chem, 1991).

What all share (settings): in vivo
In data set [1] the test system is Rattus norvegicus. In words: Biodistribution of compound in rat blood after 5 min of administration. It counts as ADME, organism-based. The gist of the method:
(§1)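 Female Sprague-Dawley rats (150–200 g) received the 99mTc complex in normal saline (~12.5 μCi/mL) via a lateral tail vein at ~25 μCi/kg. They were killed by cervical dislocation 5 min after injection. Tissues were washed with saline, blotted, weighed and γ-counted, and the read-out was percent injected dose per g tissue.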

Data set [2] deals with Rattus norvegicus. In words: Biodistribution of compound in rat heart after 5 min of administration. It counts as ADME, organism-based. The essentials:
as §1

The test system of data set [3] is Rattus norvegicus. Briefly: Biodistribution of compound in rat kidney after 5 min of administration. The data set is classed as ADME, organism-based. The essentials: as §1
In data set [4] the test system is Rattus norvegicus. Briefly: Biodistribution of compound in rat liver after 5 min of administration. The data set is classed as ADME, organism-based. The essentials:
as §1

Data set [5] deals with Rattus norvegicus. Briefly: Biodistribution of compound in rat lung after 5 min of administration. The data set is classed as ADME, organism-based. The essentials: (§2)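 Rats received the 99mTc complex in normal saline (~12.5 μCi/mL) by lateral tail vein injection at ~25 μCi/kg and were killed by cervical dislocation at the stated time. Tissues were washed with saline, blotted, weighed and γ-counted to give percent injected dose/g. Time-course values are averages of male and female rats.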

The nature of data set [6]: Biodistribution of compound in rat muscle after 5 min of administration. It counts as ADME, organism-based, Muscle tissue. The essentials: as §2

In the case of Bis(toluene)technetium, the Dose/g worked out at 0.2% in the data set with Rattus norvegicus [1]; 0.22% with Rattus norvegicus [2]; 3.4% in the data set on Rattus norvegicus [3]; 2.6% in the data set with Rattus norvegicus [4]; 0.51% with Rattus norvegicus [5]; 0.069% in data set [6].
